Results as given in ChEMBL document CHEMBL3808334, “Synthesis and in vitro evaluation of novel triazine analogues as anticancer agents and their interaction studies with bovine serum albumin” (Eur J Med Chem, 2016).

Tests used:
[1] = Growth inhibition of human COLO205 cells incubated for 48 hrs by sulforhodamine B assay; format: functional; conditions: COLO 205, 48 h
Method in brief: (§1)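 Cells seeded at 5,000–40,000/well according to doubling time and preincubated 24 h at 37 °C, 5% CO2. Time-zero plates were TCA-fixed. DMSO concentrate was diluted in medium with 50 µg/ml gentamicin to give five concentrations (10-fold or ½ log steps), then exposed 48 h. Cells were TCA-fixed, stained with 0.4% SRB and read at 515 nm. Percent growth was taken against time-zero and control; GI50, TGI and LC50 derived.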

MCF7 = assay: Growth inhibition of human MCF7 cells assessed as cell growth at 10 uM incubated for 48 hrs by sulforhodamine B assay; format: functional; conditions: MCF7, 48 h, read-out: Activity
[2] = Growth inhibition of human OVCAR5 cells incubated for 48 hrs by sulforhodamine B assay; format: functional; conditions: OVCAR-5, 48 h
Method in brief: (§2)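 Cells were plated at 5,000–40,000 per well according to doubling time and preincubated 24 h at 37 °C in 5% CO2; time-zero plates were then TCA-fixed. Five concentrations (10-fold or ½-log dilutions, DMSO stock) were incubated 48 h. Cells were TCA-fixed, stained with 0.4% SRB and read at 515 nm. GI50 was taken where [(Ti−Tz)/(C−Tz)]×100 = 50.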

[3] = Growth inhibition of human LOXIMVI cells assessed as cell growth at 10^-8 M incubated for 48 hrs by sulforhodamine B assay; format: functional; conditions: LOX IMVI, read-out: Activity
[4] = Growth inhibition of human TK10 cells assessed as cell growth at 10^-6 M incubated for 48 hrs by sulforhodamine B assay; format: functional; conditions: TK-10, 48 h, read-out: Activity
Albumin = Albumin (Bos taurus, UniProt P02769); assay: Binding affinity to bovine serum albumin assessed as isoemissive point up to 20 uM by fluorescence spectroscopic analysis relative to control; format: ADME; conditions: cattle, isolated protein
Chain of Albumin (P02769 whole entry): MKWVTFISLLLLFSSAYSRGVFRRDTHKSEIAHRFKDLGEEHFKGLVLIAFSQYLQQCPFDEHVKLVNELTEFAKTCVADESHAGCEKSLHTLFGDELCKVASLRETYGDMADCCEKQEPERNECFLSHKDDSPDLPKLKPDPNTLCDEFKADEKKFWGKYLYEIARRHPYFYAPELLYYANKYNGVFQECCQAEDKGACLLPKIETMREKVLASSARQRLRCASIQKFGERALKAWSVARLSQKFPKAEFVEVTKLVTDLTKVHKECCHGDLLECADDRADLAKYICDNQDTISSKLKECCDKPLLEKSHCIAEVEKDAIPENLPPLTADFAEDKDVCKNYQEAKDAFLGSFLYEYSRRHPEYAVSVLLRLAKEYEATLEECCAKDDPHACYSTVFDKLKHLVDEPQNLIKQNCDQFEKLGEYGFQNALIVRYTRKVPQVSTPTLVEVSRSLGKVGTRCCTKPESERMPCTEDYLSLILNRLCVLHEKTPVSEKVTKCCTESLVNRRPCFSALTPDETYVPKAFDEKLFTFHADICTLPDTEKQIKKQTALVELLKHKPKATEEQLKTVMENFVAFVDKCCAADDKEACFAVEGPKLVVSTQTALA
Method in brief: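 Fluorescence titration of 10 µM BSA in 0.1 M phosphate buffer pH 7.4 with compound at 0–20 µM, diluted from DMSO stocks. Excitation 280 nm, slit 10 nm, 1 cm quartz cell, 300 K. Changes in the 350 nm Trp emission, new bands near 370–373 nm and isoemissive points are read against BSA alone.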

SN12C [5] = assay: Growth inhibition of human SN12C cells assessed as cell growth at 10 uM incubated for 48 hrs by sulforhodamine B assay; format: functional; conditions: read-out: Activity
SN12C [6] = assay: Growth inhibition of human SN12C cells incubated for 48 hrs by sulforhodamine B assay; format: functional; method in brief: as §2
ACHN = assay: Growth inhibition of human ACHN cells assessed as cell growth at 10^-8 M incubated for 48 hrs by sulforhodamine B assay; format: functional; conditions: read-out: Activity
Method in brief: (§3)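 Five-dose assay: five concentrations from 10-fold or ½-log serial dilutions. Cells are plated at 5,000–40,000 per well according to doubling time, grown 24 h, then exposed 48 h at 37 °C, 5% CO₂. Fixed with cold 50% TCA (final addition) for 60 min at 4 °C and stained with 0.4% SRB in 1% acetic acid. Bound dye is solubilized in 10 mM Tris base and read at 515 nm. GI₅₀ is where [(Ti−Tz)/(C−Tz)]×100 = 50, with a time-zero plate as Tz.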

[7] = Growth inhibition of human SKOV3 cells assessed as cell growth at 10^-8 M incubated for 48 hrs by sulforhodamine B assay; format: functional; conditions: SK-OV-3, 48 h, read-out: Activity
NCI/ADR-RES = assay: Growth inhibition of human NCI/ADR-RES cells assessed as cell growth at 10^-6 M incubated for 48 hrs by sulforhodamine B assay; format: functional; conditions: read-out: Activity
[8] = Growth inhibition of human UACC62 cells assessed as cell growth at 10^-6 M incubated for 48 hrs by sulforhodamine B assay; format: functional; conditions: UACC-62, 48 h, read-out: Activity
[9] = Growth inhibition of human UACC62 cells assessed as cell growth at 10^-7 M incubated for 48 hrs by sulforhodamine B assay; format: functional; conditions: UACC-62, 48 h, read-out: Activity
U-251 = assay: Growth inhibition of human U251 cells assessed as cell growth at 10^-5 M incubated for 48 hrs by sulforhodamine B assay; format: functional; conditions: U-251, 48 h, read-out: Activity
[10] = Growth inhibition of human HCT15 cells assessed as cell growth at 10^-4 M incubated for 48 hrs by sulforhodamine B assay; format: functional; conditions: HCT-15, 48 h, read-out: Activity; method in brief: as §1
[11] = Growth inhibition of human HCC2998 cells assessed as cell growth at 10^-4 M incubated for 48 hrs by sulforhodamine B assay; format: functional; conditions: HCC 2998, 48 h, read-out: Activity
[12] = Growth inhibition of human CNS cancer cells incubated for 48 hrs by sulforhodamine B assay; format: functional; conditions: Cancer cell lines; method in brief: as §3
MDA-MB-435 = assay: Growth inhibition of human MDA-MB-435 cells assessed as cell growth at 10^-5 M incubated for 48 hrs by sulforhodamine B assay; format: functional; conditions: MDA-MB-435, 48 h, read-out: Activity
[13] = Growth inhibition of human SNB75 cells assessed as cell growth at 10^-4 M incubated for 48 hrs by sulforhodamine B assay; format: functional; conditions: SNB-75, 48 h, read-out: Activity
[14] = Growth inhibition of human RPMI8226 cells assessed as cell growth at 10^-4 M incubated for 48 hrs by sulforhodamine B assay; format: functional; conditions: RPMI-8226, 48 h, read-out: Activity
T47D = assay: Growth inhibition of human T47D cells assessed as cell growth at 10^-4 M incubated for 48 hrs by sulforhodamine B assay; format: functional; conditions: read-out: Activity
[15] = Growth inhibition of human BT549 cells assessed as cell growth at 10^-6 M incubated for 48 hrs by sulforhodamine B assay; format: functional; conditions: BT-549, 48 h, read-out: Activity; method in brief: as §3
[16] = Growth inhibition of human TK10 cells assessed as cell growth at 10^-7 M incubated for 48 hrs by sulforhodamine B assay; format: functional; conditions: TK-10, 48 h, read-out: Activity
[17] = Growth inhibition of human SF268 cells assessed as cell growth at 10^-8 M incubated for 48 hrs by sulforhodamine B assay; format: functional; conditions: SF-268, 48 h, read-out: Activity
[18] = Growth inhibition of human HOP92 cells assessed as cell growth at 10^-7 M incubated for 48 hrs by sulforhodamine B assay; format: functional; conditions: HOP-92, 48 h, read-out: Activity
[19] = Growth inhibition of human SF295 cells incubated for 48 hrs by sulforhodamine B assay; format: functional; conditions: SF-295, 48 h; method in brief: as §2
[20] = read-out: LC50 (the source's name)
[21] = read-out: pLC50 (the source's name) (converted)

Fc1ccc(-c2nc(Nc3ccc(-c4nc5ccccc5[nH]4)cc3)nc(N3CCOCC3)n2)cc1
GI50 ([1]; read-out: GI50): 1920 nM | LC50 ([1]; read-out: LC50): 9.23 µM | TGI ([1]; read-out: TGI): 4.21 µM | GI50 ([1]; read-out: pGI50 (converted)): 1910 nM | LC50 ([1]; read-out: pLC50 (converted)): 9.33 µM | TGI ([1]; read-out: pTGI (converted)): 4.17 µM | growth at 10 µM (MCF7): -44.3% | GI50 ([2]; read-out: GI50): 2700 nM | CC50 [2, 20]: > 100 µM | TGI ([2]; read-out: TGI): 8.9 µM | GI50 ([2]; read-out: pGI50 (converted)): 2690 nM | CC50 [2, 21]: > 100 µM | TGI ([2]; read-out: pTGI (converted)): 8.91 µM | growth at 0.01 µM [3]: 98% | growth at 1 µM [4]: 100% | Activity (Albumin): 341 nm | growth at 10 µM (SN12C [5]): 40.8% | LC50 (50% lethal concentration) (SN12C [6]): > 100 µM | GI50 (SN12C [6]; read-out: GI50): 3.19 µM | TGI (SN12C [6]; read-out: TGI): 23 µM | GI50 (SN12C [6]; read-out: pGI50 (converted)): 3.16 µM | CC50 (SN12C [6]; [21]): > 100 µM | TGI (SN12C [6]; read-out: pTGI (converted)): 22.9 µM | growth at 0.01 µM (ACHN): 100% | growth at 0.01 µM [7]: 99% | growth at 1 µM (NCI/ADR-RES): 90% | growth at 1 µM [8]: 86% | growth at 0.1 µM [9]: 91% | growth at 10 µM (U-251): 5% | growth at 100 µM [10]: -13% | growth at 100 µM [11]: 2% | GI50 [12]: 2230 nM | TGI [12]: 11.8 µM | CC50 [12, 20]: 8.47 µM | growth at 10 µM (MDA-MB-435): -62% | growth at 100 µM [13]: -33% | growth at 100 µM [14]: -14% | growth at 100 µM (T47D): -44% | growth at 1 µM [15]: 83% | growth at 0.1 µM [16]: 88% | growth at 0.01 µM [17]: 95% | growth at 0.1 µM [18]: 104% | GI50 ([19]; read-out: GI50): 1590 nM | CC50 [19, 20]: > 100 µM | TGI ([19]; read-out: TGI): 4.7 µM | GI50 ([19]; read-out: pGI50 (converted)): 1580 nM | CC50 [19, 21]: > 100 µM | TGI ([19]; read-out: pTGI (converted)): 4.68 µM
